Results as given in ChEMBL document CHEMBL1124365, “3-Quaternary ammonium 1-carba-1-dethiacephems” (J Med Chem, 1989).
≈ marks a conversion by molar mass, not a printed value.

What was measured:
[1] = tested on: Enterobacter cloacae; assay: Minimal inhibitory activity against the Enterobacter cloacae (265A beta lactamase containing); type: functional
Procedure, shortened: (§1)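 Agar dilution: compounds diluted in 0.1 M phosphate buffer pH 7.0, incorporated into Mueller-Hinton agar with 1% Bacto-Supplement C at 50 °C. Overnight cultures diluted to ~1×10^4 cells/µL, 1 µL spotted onto plates; incubated overnight at 35 °C in ambient air. MIC = lowest concentration preventing visible growth.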

[2] = tested on: Staphylococcus aureus; assay: Minimal inhibitory activity against the Staphylococcus aureus (X1.1); type: functional; procedure, shortened: as §1
[3] = tested on: Enterobacter cloacae; assay: Minimal inhibitory activity against the Enterobacter cloacae (EB5); type: functional; procedure, shortened: as §1
[4] = tested on: Staphylococcus epidermidis; assay: Minimal inhibitory activity against the Staphylococcus epidermidis (222); type: functional; procedure, shortened: as §1
[5] = tested on: Haemophilus influenzae; assay: Minimal inhibitory activity against the Haemophilus influenzae (C.L); type: functional; procedure, shortened: as §1
[6] = tested on: Streptococcus pyogenes; assay: Minimal inhibitory activity against the Streptococcus pyogenes (C203); type: functional; procedure, shortened: as §1
[7] = tested on: Streptococcus pneumoniae; assay: Minimal inhibitory activity against the Streptococcus pneumoniae (PARK); type: functional; procedure, shortened: as §1
[8] = tested on: Providencia rettgeri; assay: Minimal inhibitory activity against the Proteus rettgeri (C24); type: functional; procedure, shortened: as §1
[9] = tested on: Escherichia coli; assay: Minimal inhibitory activity against the E. coli(TEM beta lactamase containing); type: functional; procedure, shortened: as §1
[10] = tested on: Pseudomonas aeruginosa; assay: Minimal inhibitory activity against the Pseudomonas aeruginosa (X528); type: functional; procedure, shortened: as §1
[11] = tested on: Klebsiella; assay: Minimal inhibitory activity against the Klebsiella (X26); type: functional; procedure, shortened: as §1
[12] = tested on: Morganella morganii; assay: Minimal inhibitory activity against the Proteus morganii (PR15); type: functional; procedure, shortened: as §1
[13] = tested on: Klebsiella; assay: Minimal inhibitory activity against the Klebsiella(KAE beta lactamase containing); type: functional; procedure, shortened: as §1
[14] = tested on: Escherichia coli; assay: Minimal inhibitory activity against the Escherichia coli (EC14); type: functional; procedure, shortened: as §1
[15] = tested on: Salmonella; assay: Minimal inhibitory activity against the Salmonella (X514); type: functional; procedure, shortened: as §1
[16] = Half-life was evaluated for pharmacokinetic data in rats; type: ADME, organism-based; details: rat, in vivo
Procedure, shortened: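 Male Sprague-Dawley rats, single 20 mg/kg intravenous dose in saline via indwelling jugular vein cannula; serial blood sampling from the same cannula over 4 h. Plasma levels measured by agar well diffusion bioassay with E. coli ATCC 4157 (detection limit ≤0.80 µg/mL). Half-life calculated as 0.693/β, β being the terminal slope of the plasma concentration–time curve.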

[17] = species on record: Rattus norvegicus; assay: Urinary recovery was evaluated for pharmacokinetic data in rats; type: organism-based; details: Urine
Procedure, shortened: (§2)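 Male Sprague-Dawley rats given 20 mg/kg IV in saline via indwelling jugular vein cannula; serial blood sampling through cannula, plasma and urine collected over 4 h. Drug levels by agar well diffusion bioassay with E. coli ATCC 4157 (detection limit ≤0.80 μg/mL). Half-life = 0.693/β from terminal plasma slope; urinary recovery as percent of administered dose.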

[18] = tested on: Enterobacter cloacae; assay: Truncation of the zone of inhibition was graded for Enterobacter cloacae EB17 on a 30 ug disk of test compound; type: functional
Procedure, shortened: (§3)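 Cefoxitin disk approximation: Mueller-Hinton agar swab-inoculated with ~1×10^8 cells/mL of inducible Enterobacter strains; 30 µg test-compound disks plus 30 µg cefoxitin disks placed ~15 mm from their edge. Overnight at 35 °C in ambient air; truncation of inhibition zone on cefoxitin-proximal side graded as a measure of induced β-lactamase effect.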

[19] = tested on: Enterobacter cloacae; assay: Truncation of the zone of inhibition was graded for Enterobacter cloacae EB5 on a 30 ug disk of test compound; type: functional; procedure, shortened: as §3
[20] = tested on: Enterobacter cloacae; assay: Truncation of the zone of inhibition was graded for Enterobacter cloacae EB57 on a 30 ug disk of test compound; type: functional; procedure, shortened: as §3
[21] = Half-life was evaluated for pharmacokinetic data in rats.; type: ADME, organism-based; details: rat, in vivo; procedure, shortened: as §2

Row | Structure (SMILES) | MIC [1] [µg/mL] | MIC [2] [µg/mL] | MIC [3] [µg/mL] | MIC [4] [µg/mL] | MIC [5] [µg/mL] | MIC [6] [µg/mL] | MIC [7] [µg/mL] | MIC [8] [µg/mL] | MIC [9] [µg/mL] | MIC [10] [µg/mL] | MIC [11] [µg/mL] | MIC [12] [µg/mL] | MIC [13] [µg/mL] | MIC [14] [µg/mL] | MIC [15] [µg/mL] | Recovery [17] [%] | Zone diameter [18] [mm] | Zone diameter [19] [mm] | Zone diameter [20] [mm] | also measured
1 | CO/N=C(\C(=O)N[C@@H]1C(=O)N2C(C(=O)[O-])=C([n+]3ccc4c(c3)ncn4C)CC[C@H]12)c1csc(N)n1 | 1 (≈ 2.01 µM) | 4 (≈ 8.06 µM) | 0.125 (≈ 0.252 µM) | 8 (≈ 16.1 µM) | 0.5 (≈ 1.01 µM) | 0.06 (≈ 0.121 µM) | 0.06 (≈ 0.121 µM) | 0.25 (≈ 0.504 µM) | 0.5 (≈ 1.01 µM) | 128 (≈ 258 µM) | 0.06 (≈ 0.121 µM) | 0.5 (≈ 1.01 µM) | 4 (≈ 8.06 µM) | 0.06 (≈ 0.121 µM) | 0.06 (≈ 0.121 µM) | – | – | – | – | –
2 | CO/N=C(\C(=O)N[C@@H]1C(=O)N2C(C(=O)[O-])=C([n+]3cc(C)ccc3C)CC[C@H]12)c1csc(N)n1 | 1 (≈ 2.13 µM) | 4 (≈ 8.5 µM) | 0.25 (≈ 0.531 µM) | 8 (≈ 17 µM) | 0.5 (≈ 1.06 µM) | 0.03 (≈ 0.0638 µM) | 0.06 (≈ 0.128 µM) | 0.25 (≈ 0.531 µM) | 0.125 (≈ 0.266 µM) | 128 (≈ 272 µM) | 0.125 (≈ 0.266 µM) | 0.25 (≈ 0.531 µM) | 2 (≈ 4.25 µM) | 0.125 (≈ 0.266 µM) | 0.125 (≈ 0.266 µM) | – | – | – | – | –
3 | CO/N=C(\C(=O)N[C@@H]1C(=O)N2C(C(=O)[O-])=C([n+]3cccc4c3CCCC4)CC[C@H]12)c1csc(N)n1 | 2 (≈ 4.03 µM) | 2 (≈ 4.03 µM) | 0.25 (≈ 0.503 µM) | 8 (≈ 16.1 µM) | 0.5 (≈ 1.01 µM) | 0.06 (≈ 0.121 µM) | 0.06 (≈ 0.121 µM) | 4 (≈ 8.06 µM) | 1 (≈ 2.01 µM) | 128 (≈ 258 µM) | 0.125 (≈ 0.252 µM) | 1 (≈ 2.01 µM) | 16 (≈ 32.2 µM) | 0.125 (≈ 0.252 µM) | 0.125 (≈ 0.252 µM) | – | – | – | – | –
4 | CC(C)(O/N=C(\C(=O)N[C@@H]1C(=O)N2C(C(=O)[O-])=C(C[n+]3ccccc3)CS[C@H]12)c1csc(N)n1)C(=O)O [CEFTAZIDIME] | 32 (≈ 58.5 µM) | 8 (≈ 14.6 µM) | – | 16 (≈ 29.3 µM) | 0.06 (≈ 0.11 µM) | 0.06 (≈ 0.11 µM) | 0.06 (≈ 0.11 µM) | – | 0.125 (≈ 0.229 µM) | 2 (≈ 3.66 µM) | 0.06 (≈ 0.11 µM) | 0.5 (≈ 0.915 µM) | 0.5 (≈ 0.915 µM) | 0.06 (≈ 0.11 µM) | 0.125 (≈ 0.229 µM) | 100 | – | – | – | half-life [16]: 22.9 min
5 | CO/N=C(\C(=O)N[C@@H]1C(=O)N2C(C(=O)[O-])=C(C[n+]3ccccc3)CS[C@H]12)c1csc(N)n1 | – | – | – | – | – | – | – | – | – | – | – | – | – | – | – | – | 30 | 30 | 30 | –
6 | CO/N=C(\C(=O)N[C@@H]1C(=O)N2C(C(=O)[O-])=C(C[n+]3ccccc3)CC[C@H]12)c1csc(N)n1 | – | – | – | – | – | – | – | – | – | – | – | – | – | – | – | 87.9 | 35 | 26 | 26 | half-life [16]: 22.9 min
7 | CO/N=C(\C(=O)N[C@@H]1C(=O)N2C(C(=O)[O-])=C([n+]3ccc(C)c(C)c3)CC[C@H]12)c1csc(N)n1 | 0.25 (≈ 0.531 µM) | 2 (≈ 4.25 µM) | 0.125 (≈ 0.266 µM) | 4 (≈ 8.5 µM) | 0.25 (≈ 0.531 µM) | 0.03 (≈ 0.0638 µM) | 0.015 (≈ 0.0319 µM) | 0.06 (≈ 0.128 µM) | 0.06 (≈ 0.128 µM) | 128 (≈ 272 µM) | 0.06 (≈ 0.128 µM) | 0.125 (≈ 0.266 µM) | 4 (≈ 8.5 µM) | 0.06 (≈ 0.128 µM) | 0.03 (≈ 0.0638 µM) | – | 30 | 30 | 31 | –
8 | CO/N=C(\C(=O)N[C@@H]1C(=O)N2C(C(=O)[O-])=C([n+]3ccccc3)CC[C@H]12)c1csc(N)n1 | 2 (≈ 4.52 µM) | 4 (≈ 9.04 µM) | 0.125 (≈ 0.283 µM) | 8 (≈ 18.1 µM) | 0.5 (≈ 1.13 µM) | 0.03 (≈ 0.0678 µM) | 0.03 (≈ 0.0678 µM) | 0.5 (≈ 1.13 µM) | 0.06 (≈ 0.136 µM) | 128 (≈ 289 µM) | 0.03 (≈ 0.0678 µM) | 0.25 (≈ 0.565 µM) | 8 (≈ 18.1 µM) | 0.06 (≈ 0.136 µM) | 0.03 (≈ 0.0678 µM) | 82.6 | 30 | 30 | 31 | half-life [21]: 21.2 min
9 | CO/N=C(\C(=O)N[C@@H]1C(=O)N2C(C(=O)[O-])=C([n+]3cccc4c3CCC4)CC[C@H]12)c1csc(N)n1 | 1 (≈ 2.07 µM) | 2 (≈ 4.14 µM) | 0.125 (≈ 0.259 µM) | 4 (≈ 8.29 µM) | 0.5 (≈ 1.04 µM) | 0.03 (≈ 0.0622 µM) | 0.03 (≈ 0.0622 µM) | 0.5 (≈ 1.04 µM) | 0.5 (≈ 1.04 µM) | 128 (≈ 265 µM) | 0.03 (≈ 0.0622 µM) | 0.25 (≈ 0.518 µM) | 8 (≈ 16.6 µM) | 0.06 (≈ 0.124 µM) | 0.03 (≈ 0.0622 µM) | 82.3 | – | – | – | half-life [21]: 20.1 min
10 | Cc1cc[n+](C2=C(C(=O)[O-])N3C(=O)[C@@H](NC(=O)/C(=N\OCc4ccccc4)c4csc(N)n4)[C@H]3CC2)cc1C | 8 (≈ 14.6 µM) | 1 (≈ 1.83 µM) | 4 (≈ 7.32 µM) | 2 (≈ 3.66 µM) | 0.125 (≈ 0.229 µM) | 0.03 (≈ 0.0549 µM) | 0.015 (≈ 0.0274 µM) | 8 (≈ 14.6 µM) | 1 (≈ 1.83 µM) | 128 (≈ 234 µM) | 0.06 (≈ 0.11 µM) | 2 (≈ 3.66 µM) | 128 (≈ 234 µM) | 2 (≈ 3.66 µM) | 1 (≈ 1.83 µM) | – | – | – | – | –
